Source: PubChem
An excerpt weighted towards active compounds, which were near 7.2% of everything screened.
M1 antagonist: antagonists of rat M1 muscarinic receptor | B-score at 10 µM | CHO-M1 cells, Fluo-4 calcium, ACh EC80 antagonist mode; hits give low values | AID 628, 2007 | 3.4% of 64,000 active;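 active means calcium fluorescence response, raw or row-and-column corrected B-score, differing from the plate sample mean either way at a set confidence level, mostly lower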
HEK293 NFkB inh: inhibitors of PMA/ionomycin-induced NF-kB reporter, primary screen, antigen receptor NF-kB inhibitor project, cell-based, HEK-293 luciferase reporter, luminescence; HEK-293 NF-kB luciferase reporter; inhibition, % at 3 µM; 0.21% of 62,000 active; AID 465, 2006;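 active means inhibition above the mean of all tested compounds plus 3 SD, cut at about 40% in these data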;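 further: 0% = stimulated DMSO wells and 100% = 10 µM reference inhibitor 5653914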
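System: NF-kB luciferase reporter HEK-293 cells | Replication: Single test | Control set: DMSO vs reference inhibitor | Evaluation: % inhibition | Schedule: 1 h pretreatment, 16 h stimulation, 37 °C | Probe or stimulus: PMA with ionomycin | Compound dosing: One dose, 3 µM | Detection: Luciferase luminescence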
hDAT+cocaine: changed hDAT dopamine uptake under cocaine IC80, either direction, primary screen, cocaine antagonist project, cell-based, LLC-PK1 hDAT, [14C]-dopamine uptake, MLSMR | Sodium-dependent dopamine transporter (Homo sapiens), Q01959 | LLC-PK1 hDAT cells, [14C]-dopamine uptake with cocaine IC80; actives deviate in either direction | B-score at 10 µM | 1.3% of 110,000 active | AID 449768, 2010;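 active means Z score or B-score, a plate-position-corrected score, falls beyond the plate's 99.7% confidence bounds, in either direction; inactive means both scores lie inside the 99.7% bounds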;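 further: scored against the spread of the other compound wells on the same plate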
Target sequence (Q01959 whole entry, looked up): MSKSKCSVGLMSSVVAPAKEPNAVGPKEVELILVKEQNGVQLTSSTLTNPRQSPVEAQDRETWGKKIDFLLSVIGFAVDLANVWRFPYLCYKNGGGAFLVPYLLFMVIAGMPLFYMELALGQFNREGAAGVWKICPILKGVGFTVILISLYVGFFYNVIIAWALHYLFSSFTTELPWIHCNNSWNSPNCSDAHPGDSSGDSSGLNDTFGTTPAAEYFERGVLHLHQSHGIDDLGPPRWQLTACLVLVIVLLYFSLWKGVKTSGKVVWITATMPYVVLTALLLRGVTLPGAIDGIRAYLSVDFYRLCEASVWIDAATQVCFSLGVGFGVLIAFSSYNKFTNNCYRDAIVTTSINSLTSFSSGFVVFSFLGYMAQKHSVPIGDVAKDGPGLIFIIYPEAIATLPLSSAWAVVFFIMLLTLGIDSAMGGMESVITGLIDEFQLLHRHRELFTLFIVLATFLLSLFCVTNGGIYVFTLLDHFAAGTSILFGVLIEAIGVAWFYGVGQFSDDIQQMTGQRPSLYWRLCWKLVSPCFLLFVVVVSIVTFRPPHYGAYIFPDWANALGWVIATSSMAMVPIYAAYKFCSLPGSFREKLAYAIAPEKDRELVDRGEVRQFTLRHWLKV
BAP1 inh: inhibitors of BAP1 deubiquitinase, primary screen, biochemical, Ub-AMC fluorescence, kinetic; Ubiquitin carboxyl-terminal hydrolase BAP1 (Homo sapiens), Q92560; recombinant BAP1, Ub-AMC hydrolysis fluorescence kinetic; hits give low values; calls only at 20 µM; 0.48% of 72,000 active;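 active means activity remaining at or below 50% of control, provided the compound also passes the data quality filters; inactive means the rest, including low values that fail the filters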;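 further: 100% = DMSO wells rate and 0% = substrate alone blank rate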
M1 ag: M1 muscarinic receptor agonists, primary screen, CHO-M1 cells, Fluo-4 calcium, agonist mode | Muscarinic acetylcholine receptor M1 | Fluo-4 calcium fluorescence; hits give high values | B-score at 10 µM | 3% of 64,000 active | AID 626, 2007;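 active means fluorescence rise, raw or as B-score row- and column-corrected plate score, outside the 99.7% band of its plate's samples, either direction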
D1 mod: D1 CRE-luciferase signal change, two-sided – cell-based, HEK293 D1, dopamine EC30, D1 allosteric modulator project, primary screen. D(1A) dopamine receptor (Homo sapiens), P21728. dopamine EC30 potentiation; actives deviate in either direction. B-score at 10 µM. 5.9% of 58,000 active. AID 641, 2007;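 active means luminescence count or its row- and column-corrected plate score outside the 99.7% band of the plate's sample wells, on either side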
M1 ag confirm: rat M1 muscarinic receptor agonists, confirmation, CHO-M1 cells, Fluo-4 calcium, duplicate retest | fluorescence change (max-min) at 10 µM | Fluo-4 calcium fluorescence, agonist mode; actives lie on both sides | shares compounds with M1 ag | 19% of 1,700 active;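 active means fluorescence change differs from the solvent-only DMSO control mean at a set confidence level in both duplicate runs; inconclusive means differs from solvent-only control mean in just one of two runs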;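 further: an EC20 dose of acetylcholine follows compound addition during the same imaging run; raw fluorescence intensity difference in instrument units with no normalization to controls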
M4 agonist ctr: agonist activity at rat M4 receptor, confirmation, counter-screen for M1 allosteric modulator project, cell-based, agonist mode. shares compounds with M1 ag. CHO M4/Gqi5 cells, Fluo-4 calcium fluorescence; actives lie on both sides. fluorescence change (max-min) at 10 µM. 9% of 1,700 active;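 active means fluorescence change differing from the plate's solvent-only control wells at 99.7% confidence in both duplicates, whether higher or lower; inconclusive means differs from solvent controls in only one of two duplicates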
An asterisk follows results filed as active; i = inactive; ? = inconclusive; . = no result given.

SMILES	M1 antagonist	HEK293 NFkB inh	hDAT+cocaine	BAP1 inh	M1 ag	D1 mod	M1 ag confirm	M4 agonist ctr
O=C(O)c1ccc(-n2c(C=Cc3cccc([N+](=O)[O-])c3)nc3ccccc3c2=O)cc1	.	.	.	i	.	.	.	.
O=C(c1ccccc1Cl)N1CCN(c2ccc(F)cc2)CC1	.	.	.	i	.	.	.	.
CCOCCCn1cnc2c(c1=O)c1nc3ccccc3nc1n2-c1ccccc1	0.058	10	0.54	i	3.9*	0.6	?	-37
CCOC(=O)N1CCN(Cc2nc(-c3ccc(C)cc3)no2)CC1	0.99	-10	0.43	i	2.5*	-0.021	-4.9	-11
O=C(Nc1nccs1)c1cc(N2CCOCC2)nc2ccccc12	-0.44	8	0.0059	i	3.1*	0.17	-9	-29
CCC(=O)N1CCN(c2ccccc2NC(=O)COc2ccccc2Cl)CC1	-0.49	12	-0.16	i	4.3*	0.5	?	-75
CCOC(=O)C1CCCN(c2c(NCc3ccco3)c(=O)c2=O)C1 (centres undefined)	-1.1	9	0.74	i	6.1*	-0.85	-5	-30
CCc1ccc(-c2cn3nc(C)c(C)nc3n2)cc1	1.3	.	1	i	7.3*	.	89*	39
CNc1ccccc1-n1ccc(-c2ccccc2)n1	0.34	-2	-0.49	i	3.6*	0.49	-7.4	-22
Cc1cc(C)nc(/N=C2\NC(=O)CC(C(=O)O)N2CCc2c[nH]c3ccccc23)n1 (centres undefined)	-0.58	15	0.011	i	3.2*	.	-17	-28
COc1ccc(S(=O)(=O)Nc2cc(C)c(O)cc2C(C)C)cc1	0.35	7	2.6	i	4.7*	-1.3	-11	-48
Cc1nn(-c2ccccc2)c(C)c1C(=O)OC/C(O)=C(\C#N)c1nc2ccccc2[nH]1	0.65	2	-7.9*	.	2.9*	-2.1	-21*	-53
CCCC(=O)c1ccc(N2CCN(C(=O)c3ccc(Br)cc3)CC2)c(F)c1	0.6	0	-0.0043	.	0.038	-0.6	.	.
CCOC(=O)c1c(NC(=O)c2cccc(Oc3ccccc3)c2)sc2c1CCC2	.	.	.	i	.	.	.	.
COc1ccc2c(c1OC)C(=O)N1c3ccccc3C(=O)N(c3ccccc3F)C21 (centres undefined)	0.095	.	-0.87	i	9.3*	-2.7	-26*	-92*
O=C(O)c1ccccc1C(=O)N1CCN(c2cccc(Cl)c2)CC1	.	2	-0.92	i	.	.	.	.
Cc1csc(SCCn2c(N3CCN(c4ccccc4)CC3)nc3c2c(=O)[nH]c(=O)n3C)n1	-2.5*	6	0.43	i	5.4*	-0.66	?	-57
Cc1cccc(-n2c(N)cc(=O)nc2SCC(=O)Nc2ccccc2)c1	0.17	11	-1.2	i	2.8*	0.084	-24*	-50
O=C(Nc1ccc2oc(-c3ccccc3Cl)nc2c1)c1ccc([N+](=O)[O-])cc1	.	.	.	i	.	.	.	.
O=C(Nc1ccc(N2CCOCC2)cc1)c1ccccc1Br	.	.	.	i	.	.	.	.
CCOc1nc(-c2ccccc2)ccc1-c1noc(-c2ccncc2)n1	-0.025	16	-0.87	i	-0.27	-0.039	.	.
CCOCC(=O)Nc1nnc(Cc2ccc(OC)cc2)s1	.	.	0.91	.	.	.	.	.
COc1ccccc1N(C)S(=O)(=O)c1ccc(C(=O)OCC(=O)NCc2ccco2)cc1	-0.65	10	-0.13	i	6.9*	.	-19	-38
COC(=O)c1cccc(C(=O)Nc2ccc(I)cc2)n1	.	.	.	i	.	.	.	.
CCc1[nH]nc2c1C(Cc1ccccc1)C(C#N)=C(N)O2 (centres undefined)	.	.	-0.62	.	.	.	.	.
SMILES	M1 antagonist	HEK293 NFkB inh	hDAT+cocaine	BAP1 inh	M1 ag	D1 mod	M1 ag confirm	M4 agonist ctr
Cn1c(NCc2ccco2)nc2c1c(=O)n(Cc1ccc(Cl)cc1Cl)c(=O)n2C	-0.12	6	-0.0031	i	0.21	0.34	.	.
COc1ccc2c(c1)-c1c(sn(-c3ccccc3C)c1=S)C(C)(C)N2	.	.	.	i	.	.	.	.
Cc1cccc2cc3c(NC(=O)C(C)C)nn(C)c3nc12	-15*	13	-0.012	i	12*	0.052	-16	-52
COC(=O)COc1cc(C)cc2oc(=O)c(CC(=O)OC)c(C)c12	0.042	17	-0.69	i	3.1*	-0.26	?	-33
COCCNC(=O)c1ccccc1NC(=O)c1ccc(OC)c(OC)c1	0.68	22	-0.49	i	31*	2.1	-31*	-94*
CCOC(=O)c1c(C)oc2c1c(C=NCC1CCCO1)c(O)c1ccccc12 (centres undefined)	0.3	32	-0.58	i	2.9*	0.12	-16	6.4
COc1ccc(CCNc2oc(COc3ccccc3Cl)nc2C#N)cc1OC	-0.82	4	0.46	i	1.7	3.7	.	.
CCOC(=O)Cn1nnnc1C(CC)N(Cc1ccccc1)Cc1cc2cc(C)ccc2[nH]c1=O (centres undefined)	.	.	0.27	.	.	.	.	.
Cc1ccc(-c2nn[nH]n2)o1	0.095	12	-0.29	i	4.3*	-0.68	-15	?
Cc1cc(NC(=O)CCN2C(=O)C3C4C=CC(C4)C3C2=O)c2ccccc2n1 (centres undefined)	-0.28	15	-0.94	i	3.3*	-0.25	-7.2	-22
COc1ccc(Cl)cc1NC(=O)C1c2ccccc2Oc2ccccc21	.	.	.	i	.	.	.	.
CC(=O)N1CCc2cc(C(=O)CN3CCN(c4cccc(Cl)c4)CC3)ccc21	-3*	13	1.3	i	5.9*	-3.5*	22	16
CCOc1ccc(-c2n[nH]c(C(F)(F)F)c2-c2ccccc2)c(O)c1C	.	.	.	i	.	.	.	.
CC(C)c1nc2oc3c(NCC4CCCO4)ncnc3c2c2c1COC(C)(C)C2 (centres undefined)	-0.059	2	1	i	4.5*	12*	-26	-42
